# Screening results as filed in PubChem BioAssay.
# CendR NRP1 mod – NRP-1/CendR interaction modulation; O14786; FAM-RPARPAR peptide binding to NRP-1, fluorescence polarization; inhibition, % at 25 µM; 360,000 compounds, 0.85% hits;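 active = inhibition or corrected inhibition above about 18%, plus a signal ratio from 0.5 to 1.5, limit read from the data, passing the limit was not always enough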
# Target sequence (O14786 whole entry, looked up): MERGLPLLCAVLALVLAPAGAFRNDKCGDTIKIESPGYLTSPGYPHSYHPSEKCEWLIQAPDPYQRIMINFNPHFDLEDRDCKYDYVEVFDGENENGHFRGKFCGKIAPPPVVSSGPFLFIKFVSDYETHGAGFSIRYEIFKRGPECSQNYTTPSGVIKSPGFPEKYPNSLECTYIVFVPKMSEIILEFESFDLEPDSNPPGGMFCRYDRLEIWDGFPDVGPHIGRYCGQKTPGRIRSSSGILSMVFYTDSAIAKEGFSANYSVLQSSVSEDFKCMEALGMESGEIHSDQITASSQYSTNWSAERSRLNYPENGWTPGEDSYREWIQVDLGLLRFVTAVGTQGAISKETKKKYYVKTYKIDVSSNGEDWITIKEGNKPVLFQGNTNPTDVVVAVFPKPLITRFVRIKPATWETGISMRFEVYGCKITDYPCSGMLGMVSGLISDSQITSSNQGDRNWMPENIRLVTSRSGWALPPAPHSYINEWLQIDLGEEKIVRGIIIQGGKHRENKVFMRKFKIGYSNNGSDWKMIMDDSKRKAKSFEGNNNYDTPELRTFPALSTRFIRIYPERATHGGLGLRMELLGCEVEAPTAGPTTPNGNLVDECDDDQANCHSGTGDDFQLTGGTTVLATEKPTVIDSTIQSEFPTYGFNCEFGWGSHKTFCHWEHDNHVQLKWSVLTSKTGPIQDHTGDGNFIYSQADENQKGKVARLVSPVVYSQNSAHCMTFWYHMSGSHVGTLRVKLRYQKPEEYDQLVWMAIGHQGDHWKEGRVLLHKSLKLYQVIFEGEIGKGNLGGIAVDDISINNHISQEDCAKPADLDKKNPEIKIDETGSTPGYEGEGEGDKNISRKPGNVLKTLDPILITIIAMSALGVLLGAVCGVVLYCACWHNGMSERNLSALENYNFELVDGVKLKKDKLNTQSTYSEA
# Yeast superoxide – yeast age-related superoxide inhibition as caloric restriction mimetic; superoxide response (% of plate mean), % at 10 µM; 330,000 compounds, 0.18% hits; AID 2690; S. cerevisiae aged cells, superoxide DHE fluorescence; active compounds read low;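 active = superoxide response under a set limit, about three screen SD below normal, cut at about 65% in these data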;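 also: yeast aged for seven days with compound at 30 °C before DHE staining; 100% = average MFI of all compound-treated wells on the plate with controls excluded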
# T cruzi inh – blocks replication of Trypanosoma cruzi | 300,000 compounds, 1.4% hits | T. cruzi beta-gal in NIH3T3, luminescence, 90 h | inhibition, % (no concentration beside the values);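 active = mean inhibition across valid replicates above about 55%, limit read from the data; inconclusive = mean below that limit but half or more replicates reach it; inactive = mean below it, under half of replicates reach it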;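 also: signal also drops with host cell toxicity which is not excluded here; 0% = plate median of DMSO wells and 100% = zero luminescence signal; higher percent means less beta-gal luminescence so fewer parasites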
#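 Read-out: Parasite load inhibition, % | Test system: Mouse NIH/3T3 fibroblasts infected with β-gal-expressing T. cruzi Tulahuen C4 | Amount: 5,000 cells/well | Medium: DMEM, 2% fetal bovine serum | Signal: GalScreen β-gal luminescence, detergent lysis, 60 min | Timing: 3 h attach, ≥90 h co-culture | Also added: Tulahuen C4 trypomastigotes, 5000/well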
# AI-2 QS mod – Vibrio harveyi AI-2 quorum sensing modulation | Vibrio harveyi JMH597 AI-2 luminescence/OD600 ratio, 9 h; active compounds read low; strain lacks LuxN and CqsS sensors; 0 = neutral-control median | activity change, % at 7.5 µM | 300,000 compounds, 0.4% hits; in the data active = activity change below about -75%, passing the limit was not always enough; inconclusive = no clear call, values can overlap the other calls;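 also: luminescence divided by OD600 gain over 9 h not by final OD600 alone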
# HIF act – HIF pathway transcriptional activation; U2OS HRE-luciferase reporter, luminescence; normalized: DMSO 0%, desferrioxamine 100%; activation, % at 7.5 µM (by protocol); 300,000 compounds, 0.32% hits;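 active = mean activation of at least 10% of the iron chelator positive control signal, with at least half of replicates also reaching 10%; inconclusive = mean and replicate majority disagree about reaching 10%; inactive = mean and most replicates under 10%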
# V-ATPase pH – alters yeast V-ATPase proton transport | S. cerevisiae, pHLuorin cytosolic pH fluorescence | response, % at 10 µM | AID 504577 | 350,000 compounds, 0.37% hits; in the data active = response mostly above about 7.3%, no sharp cut-off; inactive = mostly below about 5.4%; also: actives read high
# * marks the source's active call; other numbers are inactive results; i = inactive; u = inconclusive; x = not tested or not shown. Rows were chosen to be rich in hits. Some 3% of all compounds tested hit in one or more screens of this group.
SMILES,CendR NRP1 mod,Yeast superoxide,T cruzi inh,AI-2 QS mod,HIF act,V-ATPase pH
CCOC(=O)COc1ccccc1/C=C\[N+](=O)[O-],2,77,9,-90*,-6,4
CCOc1ccc(C(=O)Cc2cc(OC)c(OC)cc2[N+](=O)[O-])cc1,4,98,9,19,0,4
Cc1ccc(S(=O)c2snnc2C)cc1 (stereo unspecified),6,97,6,7,1,0
CCOCCCNC(=O)C(NC(=O)c1ccc(NC(C)=O)cc1)c1ccccc1 (stereo unspecified),10,61*,-1,9,0,0
COCC1CCN(Cc2nc(Cc3ccccc3Cl)no2)CC1,21*,100,-3,24,1,1
Cc1onc(-c2c(Cl)cccc2Cl)c1C(=O)N=C(N)N1CCOCC1,6,i,-15,14,0,-5
Cc1cnn(-c2ccc3nnc(-c4ccc(Cl)cc4)n3n2)c1,2,93,7,27,0,-2
COC(=O)c1ccccc1NC(=O)C1CC(c2ccc(F)cc2)=NO1 (stereo unspecified),-14,145,19,16,0,5
C/C(N)=C(/C#N)C(=O)CSc1nc2cc(Cl)ccc2c(=O)n1Cc1ccco1,-16,106,59*,16,-1,5
CCN(CC)CC(=O)NCC1(c2ccccc2)CCCC1,-4,98,-13,14,-1,-2
O=C1C2=C(NC(=S)NC2c2ccc(Cl)cc2)NC(c2ccc(Cl)cc2)N1c1ccc(Cl)cc1 (stereo unspecified),-4,87,57*,45,0,-2
Nc1nnc(CC(=O)N/N=C/c2ccc(-c3ccccc3)o2)s1,-15,92,-13,41,0,0
C/C(=N\Nc1nc(N2CCOCC2)nc(N2CCOCC2)n1)c1cccs1,-1,106,-1,18,0,0
COn1c(C)c(C)c2c3nonc3ccc21,-5,x,x,x,x,-5
Cc1cc(N/N=C/c2ccccc2Cl)nc(NCc2ccccc2)n1,-3,112,31,27,1,3
C/C(=N\OCC(=O)OCC(=O)N(Cc1ccccc1)C(C)(C)C)c1ccc2c(c1)OCO2,12,107,-13,2,2,1
COc1ccc(OC)c(Nc2nc(N(C)c3ccccc3)nc(N)c2[N+](=O)[O-])c1,2,100,69*,20,-1,0
O=C(NCc1ccccc1)c1ccc(Cl)cc1[N+](=O)[O-],11,101,-17,-72,0,4
Cc1onc(-c2ccccc2)c1C(=O)Nc1ccc(S(=O)(=O)N2CCCCC2)cc1,-4,79,-33,52,x,-3
OC(COc1ccc2c(c1)OCO2)CN1CCN(c2ccc(F)cc2)CC1 (stereo unspecified),-8,107,-3,17,0,-4
Cc1ccc(CNC(=O)C2CCCN(S(=O)(=O)c3c(C)n[nH]c3C)C2)cc1 (stereo unspecified),-6,103,-13,25,1,1
COc1cccc(CNC(=O)CCC2CCCN(C(=O)C3=CC(=O)CC(C)(C)O3)C2)c1 (stereo unspecified),38*,97,7,15,1,-4
O=C(CCN1C(=O)/C(=C/c2ccccc2)SC1=S)NCCCN1CCOCC1,-1,105,55*,x,-2,0
COc1cc(NCCCNC(C)C)c2nccc(C)c2c1,26*,x,x,x,x,-2
CCOc1ccccc1/C=N\Nc1cnn(Cc2ccccc2)c(=O)c1Cl,-1,98,56*,36,-1,1
SMILES,CendR NRP1 mod,Yeast superoxide,T cruzi inh,AI-2 QS mod,HIF act,V-ATPase pH
O=C(CO/N=C/c1ccc(Cl)cc1Cl)NNC(=O)c1ccc(Cl)cc1Cl,1,115,-20,-88*,3,-1
CCOC(=O)C1CCN(c2cc(=O)n(-c3ccccc3Cl)c(=O)[nH]2)CC1,1,89,4,-2,x,1
CN1CCN(S(=O)(=O)c2ccc(NC(=O)c3ccc([N+](=O)[O-])cc3)cc2)CC1,-9,122,2,8,0,1
Cn1nc(-c2ccc(Cl)cc2)nc2c(=O)n(C)c(=O)nc1-2,x,i,56*,-77*,-2,x
COCCN(CC(=O)Nc1cccc(C)c1C)C(=O)c1cc2ccccc2cc1OC,-2,103,x,x,x,0
COc1ccc(/C=C2\SC(=O)N(CCC(=O)N(C)C3CCS(=O)(=O)C3)C2=O)cc1 (stereo unspecified),5,72,1,23,64*,3
O=C(CCc1nc2ccccc2c(=O)[nH]1)OCC(=O)N1CCN(S(=O)(=O)c2ccccc2)CC1,4,124,-12,3,-1,7
CCCn1c2ccccc2c2cnn(CC(=O)NC3CCC(C)CC3)c(=O)c21 (stereo unspecified),6,108,-3,15,0,3
COc1ccc(C(=O)N2CCC(C(=O)NCc3ccccn3)CC2)cc1,35*,89,-4,10,0,-1
CCOc1ccc(CCN2C(=S)N([C@@H](CC(C)C)CN3CCC[C@@H]3CN3C(=S)NC[C@@H]3CC(C)C)C[C@@H]2Cc2ccc(O)cc2)cc1,24*,x,x,x,x,x
CCOC(=O)c1ccc(NC(=S)NN2CCN(C)CC2)cc1,0,91,57*,10,0,-9
COc1ccc(NS(=O)(=O)c2cc(Br)cc3c2N(C(C)=O)CC3)cc1,4,105,-2,32,2,4
Cc1ccc(F)c([C@H]2C3C=CCC(c4ccccc4)C3C(=O)N2Cc2ccccc2)c1 (stereo partly specified),8,105,24,13,-1,-5
O=C(O)CCCCCCNS(=O)(=O)c1ccccc1,-8,102,-15,25,-1,2
S=C(N/N=C/c1cccc2ccccc12)Nc1cccc(Cl)c1,-14,95,13,-6,220*,-2
COc1ccccc1N(CC(=O)NC1CCCC1)C(=O)CCC(=O)Nc1ccccn1,21*,108,15,2,0,0
O=C(C[n+]1cc(-c2ccccc2)n2c1CCCCC2)c1ccc(Cl)cc1,2,92,38,11,0,0
CC1=C(n2nnc([N+](=O)[O-])n2)C(c2cccnc2)C(C#N)=C(N)O1 (stereo unspecified),5,145,57*,27,1,4
O=c1[nH]c(=O)n(Cc2ccccc2)c2nc(-c3ccc(Oc4ccc(F)cc4)c([N+](=O)[O-])c3)n(CCO)c12,26*,108,14,21,-1,5
Cc1cc(C)cc(NC(=O)CCc2nc3ccccc3[nH]2)c1,0,100,0,21,0,-5
COc1cc(C=O)ccc1OCCCOc1ccccc1C(=O)O,-5,117,-2,2,0,-4
